Measured values: PMC5003678 (European journal of medicinal chemistry, 2016)

How the values were obtained:
[1] = tested on: six cancer cell lines (HL-60, HCT-116, PC3, SF295, MDA-MB-435, OVCAR-8); experiment: MTT cytotoxicity assay, cancer cell lines overall; assay type: cell-based, human; conditions: classified by IC50
[2] = tested on: HL-60 (human promyelocytic leukemia cells); conditions: read-out: Cytotoxic activity IC50 (95% CI) HL-60; 72 h exposure; ref [41]; cited from earlier work
[3] = tested on: SF295 (human glioblastoma cells); conditions: read-out: Cytotoxic activity IC50 (95% CI) SF295; 72 h exposure; ref [41]; cited from earlier work
[4] = tested on: A549 cells (human non-small cell lung adenocarcinoma); experiment: DNA survival assay, NQO1-dependency with or without dicoumarol; assay type: cell-based; conditions: two hours exposure
[5] = tested on: PC3 cells; experiment: Annexin V/PI detection of phosphatidylserine externalization; assay type: cell-based, human; conditions: 5 μM, 6 h; for phosphatidylserine externalization, pre-treated with NAC: 5 mM NAC pre-exposure (24 h); for phosphatidylserine externalization, co-treated with dicoumarol: dicoumarol 50 μM
Summary of the method: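 PC3 cells were grown in RPMI 1640 with 10% FBS, 2 mM L-glutamine and penicillin/streptomycin at 37 °C and 5% CO2. They were exposed to 5 μM test compound for 6 h, either after a 24 h pre-exposure to 5 mM N-acetylcysteine or with 50 μM dicoumarol co-treatment. Cells were stained with FITC-Annexin V plus PI and read by flow cytometry, with early apoptosis as FITC only and late as FITC+PI. 10,000 events were counted per experiment, debris excluded, n = 3.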

[6] = tested on: intracellular ROS; experiment: Generation of intracellular ROS; assay type: cell-based

O=C1C(=O)c2ccccc2C2=C1CC(Cn1cc(C[Se]c3ccccc3)nn1)O2 (stereo not drawn) [Compound 26, 2-((4-((phenylselanyl)methyl)-1H-1,2,3-triazol-1-yl)methyl)-2,3-dihydronaphtho[1,2-b]furan-4,5-dione]
activity classification against cancer cell lines [1]: highly active (highly active (IC50 < 2 μM))

C#Cc1cccc(NC2CC(C)(C)OC3=C2C(=O)c2ccccc2C3=O)c1 (stereo not drawn) [Compound 4, 4-((3-ethynylphenyl)amino)-2,2-dimethyl-3,4-dihydro-2H-benzo[g]chromene-5,10-dione]
activity classification against cancer cell lines [1]: non-active

CC1(C)OC2=C(C(=O)C(=O)c3ccccc32)C(N=[N+]=[N-])[C@@H]1Br (stereo partly drawn) [Compound 9]
IC50 [2]: 1430 nM
IC50 [3]: 1930 nM

CC1(C)OC2=C(C(=O)C(=O)c3ccccc32)C1n1cc(C[Se]c2ccccc2)nn1 (stereo not drawn) [Compound 22, 2,2-dimethyl-3-(4-((phenylselanyl)methyl)-1H-1,2,3-triazol-1-yl)-2,3-dihydronaphtho[1,2-b]furan-4,5-dione]
NQO1 Specific [4]: NQO1-dependent
phosphatidylserine externalization [5]: significant increase
phosphatidylserine externalization, pre-treated with NAC [5]: not observed
phosphatidylserine externalization, co-treated with dicoumarol [5]: not observed

CC1(C)OC2=C(C(=O)C(=O)c3ccccc32)C1Nc1cccc(-c2cn(C[Se]c3ccccc3)nn2)c1 (stereo not drawn) [Compound 21, 2,2-dimethyl-3-((3-(1-((phenylselanyl)methyl)-1H-1,2,3-triazol-4-yl)phenyl)amino)-2,3-dihydronaphtho[1,2-b]furan-4,5-dione]
NQO1 Specific [4]: NQO1-dependent
phosphatidylserine externalization [5]: significant increase
phosphatidylserine externalization, pre-treated with NAC [5]: not observed
phosphatidylserine externalization, co-treated with dicoumarol [5]: not observed
generation of intracellular ROS, pre-exposed with NAC ([6]; cultures pre-exposed with NAC): not able to generate ROS
generation of intracellular ROS ([6]; short exposure (1 h)): led to the generation of intracellular ROS
activity classification against cancer cell lines [1]: highly active (highly active (IC50 < 2 μM))
